Compound activity (PubChem)
Tn6 DDE FP: disrupts Tn6 cyclic peptide binding to fibrin D-Dimer-E complex. P02675. Fibrin DD(E) TRITC-Tn6 fluorescence polarization displacement. inhibition, % at 8.3 µM. 370,000 compounds, 0.21% hits. AID 720509;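 active = inhibition above a per-campaign cutoff: mean of compounds within control limits plus 3 SD, cut at about 15% in these data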;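 note: 0% = median of all compound wells on the plate and 100% = blocking peptide control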
SIAE primary: blocks human sialic acid acetylesterase | Q9HAT2 | SIAE FP-Rh probe binding, fluorescence polarization | inhibition, % at 9.66 µM | 370,000 compounds, 0.69% hits | AID 1053197;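 active = inhibition above a cutoff: mean of compounds within the control limits plus 3 SD of those, cut at about 17% in these data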;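 note: 0% = plate median of compound wells and 100% = probe without SIAE protein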
TCR CD3 inh: inhibitors of human TCR-CD3 interaction. inhibition, % at 9.4 µM. TAMRA-labeled TCR probe fluorescence, biochemical. 360,000 compounds, 0.37% hits; in the data active = inhibition above about 19%;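 note: recombinant mutant TCR 2C K166C tagged with TAMRA read by polarization; 0% = receptor in buffer alone and 100% = receptor with positive control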
DDE Tn7 FP inh: DD(E)-Tn7 binding inhibition, primary FP screen; P02675; FP displacement of FITC-Tn7 peptide from fibrin DD(E); 0% = median of compound wells per plate; inhibition, % at 8.3 µM; 370,000 compounds, 0.13% hits; AID 720508;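 active = inhibition above the mean of compounds falling within the control limits plus 3 SD of them, cut at about 14% in these data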;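 note: 0% = plate median of compound wells and 100% = 10 µM Aha-Tn7 peptide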
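System: human fibrin DD(E); quantity: Fibrin-DD(E) at 2 µM final; also added: fluorescent Tn7 probe at 0.1 µM; compound dosing: single nominal test concentration of 8.3 µM per compound; schedule: 10 min preincubation, 3 h with tracer, room temperature; detection: fluorescence polarization of the labelled Tn7 tracer; repeats: one replicate per compound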
HTRA1 inh: blocks human HTRA1 serine peptidase. Q92743. recombinant HTRA1, FP-rhodamine activity-based probe, fluorescence polarization. inhibition, % at 5.96 µM. 340,000 compounds, 0.5% hits; in the data active = inhibition above about 36%;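 note: 0% = enzyme with DMSO and 100% = wells lacking enzyme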
Target sequence (Q92743 whole entry, looked up): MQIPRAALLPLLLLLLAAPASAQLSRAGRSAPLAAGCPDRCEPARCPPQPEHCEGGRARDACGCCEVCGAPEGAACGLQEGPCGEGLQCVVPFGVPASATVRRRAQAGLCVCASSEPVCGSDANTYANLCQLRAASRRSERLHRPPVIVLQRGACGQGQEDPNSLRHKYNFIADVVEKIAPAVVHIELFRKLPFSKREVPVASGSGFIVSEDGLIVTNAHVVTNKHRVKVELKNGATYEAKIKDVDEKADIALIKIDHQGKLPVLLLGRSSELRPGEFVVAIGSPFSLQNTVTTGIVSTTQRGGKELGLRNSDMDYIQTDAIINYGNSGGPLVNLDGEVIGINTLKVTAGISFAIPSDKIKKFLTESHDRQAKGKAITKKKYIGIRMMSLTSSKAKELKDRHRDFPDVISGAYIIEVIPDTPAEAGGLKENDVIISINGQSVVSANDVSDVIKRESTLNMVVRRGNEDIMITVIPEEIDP
ABHD4 inh: inhibitors of mouse ABHD4 | inhibition, % at 8.92 µM | Q8VD66 | purified mABHD4, FP-Rh probe fluorescence polarization | 370,000 compounds, 0.54% hits;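 active = inhibition exceeding the mean over every tested compound plus 3 SD, cut at about 30% in these data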;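 note: 0% = plate median of compound wells and 100% = S159A mutant with DMSO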
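Doses – 8.92 µM, single dose · Material – wild-type mouse ABHD4 protein · Replication – single well per compound (singlicate) · Measure – percent inhibition of probe binding, normalized to plate controls · Schedule – 45 min compound pre-incubation plus 60 min probe step, 25 °C · Detection – fluorescence polarization with parallel and perpendicular emission, 525/598 nm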
HTRA1 inh conf: confirmation of human HTRA1 inhibitors; recombinant HTRA1, FP-rhodamine activity-based probe, fluorescence polarization; inhibition, % at 5.96 µM; AID 540248; 1,600 compounds, 66% hits; shares compounds with HTRA1 inh;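 active = mean inhibition over three repeats above a set limit taken from the earlier primary screen, cut at about 37% in these data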;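 note: 0% = HTRA1 with DMSO and 100% = wells lacking HTRA1; inhibitors block probe binding so polarization drops and inhibition rises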
Numbers without * were called inactive; . = no result given. Shown are actives, neighbours in structure and some others; about 1.8% of the full set was active somewhere.

SMILES | Tn6 DDE FP | SIAE primary | TCR CD3 inh | DDE Tn7 FP inh | HTRA1 inh | ABHD4 inh | HTRA1 inh conf
Cc1cc(NC(=O)CSc2nnc(-c3ccoc3C)n2N)no1 | -10 | 0 | 1 | 0 | 3 | 5 | .
CC(C)N=c1scc(-c2ccco2)n1/N=C/c1ccc(O)c(O)c1 | 2 | -6 | -2 | -1 | 67* | 36* | 58*
C=CCN1CCc2c(cc(O)c(O)c2Cl)C(c2ccccc2)C1 (stereo not drawn) | 10 | -1 | -2 | -6 | 43* | 14 | 70*
O=C(NC(c1ccc(Cl)cc1)c1cc(Cl)c2cccnc2c1O)c1cccnc1 (stereo not drawn) | -5 | 1 | -5 | 2 | 60* | 0 | 52*
CC(C)(C)c1ccc(O)c(O)c1 | 2 | -2 | 6 | -9 | 38* | 25 | 60*
Cc1nn(-c2ccc(F)cc2)c2nc(N)c(C#N)c(-c3ccc(O)c(O)c3)c12 | -9 | -14 | 12 | 1 | 59* | -17 | 62*
OCCN(CCO)c1ccc(C(c2ccccc2Cl)c2ccc(N(CCO)CCO)cc2Cl)c(Cl)c1 | . | . | . | . | 44* | . | 61*
C=CCN1C(=O)c2ccccc2NC1c1cc(Br)cs1 (stereo not drawn) | -2 | 9 | 8 | -3 | -3 | -9 | .
CC1(c2nnnn2C2CCCCC2)CCCC(=O)N1CCc1ccc(O)cc1 (stereo not drawn) | -1 | 2 | . | 0 | . | 2 | .
Cc1ccc(-n2nnnc2SCC(=O)NNC(=O)c2ccco2)cc1C | 4 | 5 | 6 | 2 | -8 | 3 | .
CCC(=C(c1ccc(OC)cc1)c1ccc(OC)cc1)c1cn(CC(O)CN2CCN(C)CC2)c2ccccc12 (stereo not drawn) | -6 | 13 | -9 | 1 | 37* | 25 | 39*
Cc1cc(C)c(S(=O)(=O)/N=C2/C=C(SCC(=O)O)C(=O)c3ccccc32)cc1C | . | . | . | . | 54* | . | 36
CCOc1ccc(OCCOC(=O)CNC(=O)c2ccc(Cl)cc2Cl)cc1 | -1 | 5 | 1 | 7 | -10 | -5 | .
Cc1ccc(N(C)C(=O)CCS(=O)(=O)c2cc3c(cc2Cl)NC(=O)CO3)cc1 | 4 | 1 | -5 | 8 | -11 | 4 | .
Cc1ccccc1NC(=O)CSc1nnc(-c2ccco2)c(-c2ccco2)n1 | . | . | . | . | 43* | . | 16
CCOC(=O)C1=CCN(S(=O)(=O)c2ccc(C)cc2)C1c1ccccc1 (stereo not drawn) | 8 | 1 | 3 | 10 | . | -4 | .
N#CC1C(=O)NC(=O)CC12CCCCC2 (stereo not drawn) | -1 | 0 | 8 | 6 | -4 | -1 | .
CCOc1ccc(C=NNc2ccc(S(=O)(=O)Nc3ccccc3C(=O)O)cc2[N+](=O)[O-])cc1 | . | 10 | . | . | 11 | . | .
CC1=C(C)CC(C(=O)NCc2ccccc2F)C(C(=O)O)C1 (stereo not drawn) | -5 | -1 | 8 | -6 | 7 | 0 | .
COc1cccc(N=Nc2ccc3cccnc3c2O)c1 | -3 | 12 | 6 | 4 | 77* | 21 | 77*
O=C1NN(c2ccc(Cl)cc2)C(=O)/C1=C\c1ccc(-c2cccc(C(=O)O)c2)o1 | -2 | -3 | 5 | 1 | 5 | 23 | .
CCc1cc(C(=O)Nc2nc(-c3ccccn3)cs2)sc1C | -7 | -12 | 2 | -7 | 37* | -4 | 20
COC(=O)[C@H](C(C)C)N1CCc2nnn(CC3CCCCC3)c2-c2cc(F)ccc2S1(=O)=O | 7 | -3 | . | 7 | . | -3 | .
Cc1cccc(NC(=O)c2ccccc2NC(=O)c2ccco2)c1 | -2 | -4 | 4 | 1 | -17 | -14 | .
S=C(Nc1ccccc1)N1CCn2cccc2C1c1cccnc1 (stereo not drawn) | 2 | 12 | 2 | 0 | 1 | 1 | .
SMILES | Tn6 DDE FP | SIAE primary | TCR CD3 inh | DDE Tn7 FP inh | HTRA1 inh | ABHD4 inh | HTRA1 inh conf
Nc1[nH]c(C(=O)c2ccccc2)c(-c2c(F)cccc2F)c1C(=O)c1ccc(Cl)c(Cl)c1 | 6 | 2 | -5 | 7 | . | -5 | .
Cc1cn(CC(=O)N(C)Cc2ccco2)c(=O)[nH]c1=O | 0 | -1 | 5 | 3 | 9 | 1 | .
NC1=C(Br)C(=O)c2ncccc2C1=O | -7 | 2 | -1 | 3 | 14 | 6 | .
CC(C)CCN1C(=O)c2ccccc2C1c1nnnn1-c1ccc2c(c1)OCCO2 (stereo not drawn) | 1 | 0 | 6 | -8 | . | 1 | .
CC(=O)c1ccc(N2Cc3ccccc3C2=NC(=O)c2cccs2)cc1 | 0 | -6 | 7 | 9 | 5 | 0 | .
Cc1cc(O)c(Oc2cc(C)cc(O)c2O)c(O)c1 | -1 | 5 | 13 | 9 | 64* | 29 | 81*
CCOC(=O)Nc1ccc(NCc2ccc(F)cc2)nc1N | 13 | 7 | -8 | 23* | 60* | -13 | 4
O=C(O)C1Nc2c(Cl)cc(Cl)c(Cl)c2C2C=CCC12 (stereo not drawn) | 2 | 10 | 8 | 2 | 42* | 18 | 38*
O=C(N/N=C/c1ccc(-c2ccc(S(=O)(=O)Nc3ncccn3)cc2)o1)c1cc2ccccc2cc1O | -14 | 10 | 18 | -2 | 57* | 1 | 66*
Cc1cc(C)c2nc(NNC(=O)c3ccc(S(=O)(=O)N4CC(C)CC(C)C4)cc3)sc2c1 (stereo not drawn) | -16 | 0 | -8 | -4 | 54* | 1 | 61*
O=C(NCCc1c[nH]c2ccccc12)OCc1cn(Cc2ccccc2C(F)(F)F)nn1 | 0 | 2 | . | 3 | . | -6 | .
C#CC(C)(O)C1CC(CC(=O)O)C1(C)C (stereo not drawn) | . | . | . | . | -2 | . | .
Cc1ccsc1C=Nc1ccc(O)cc1 | . | . | . | . | 51* | . | 15
O=C(O)C1Nc2c(Cl)cc(Cl)cc2C2C=CCC12 (stereo not drawn) | . | . | . | . | 55* | . | 49*
Cc1nc2cc(-c3ccsc3-n3c(C)ccc3C)[nH]n2c(=O)c1Cl | -5 | 5 | 7 | -7 | 38* | 7 | 3
CN(C)c1ccc(NC(=O)c2cccc(C(=O)Nc3ccc(N(C)C)cc3)n2)cc1 | 4 | 11 | -4 | 3 | 44* | 25 | 65*
O=C(C1CCCN1S(=O)(=O)c1ccc(Br)s1)N1CCN(c2ccccc2)CC1 (stereo not drawn) | 2 | -1 | . | 3 | . | 7 | .
O=C(c1cc(F)c(F)cc1Cl)N1CCCc2ccccc21 | -1 | 2 | -7 | 8 | -4 | 6 | .
